In the EternaBench riboswitch data:

Test system: MS2 coat protein
Assay: apparent Kd, MS2 coat protein; higher = weaker binding; RNA-MaP array; FMN 200 µM where present
Procedure, shortened: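 Apparent Kd: the median of filtered binding-curve fits from single clusters. Designs were transcribed on Illumina sequencing-chip clusters by stalled E. coli RNA polymerase and titrated with SNAP-549-labelled MS2 coat protein from 0.7 or 1.5 nM, doubling to 3 µM, in 100 mM Tris-HCl pH 7.5, 80 mM KCl, 4 mM MgCl2, BSA, DTT, yeast tRNA and Tween-20. Each series ran without and then with constant ligand, and green signal was normalised to red-channel RNA signal and control-cluster median Fmax.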

[1] = designed as: ON switch for flavin mononucleotide, no ligand
[2] = ligand present: flavin mononucleotide, designed as: ON switch for flavin mononucleotide
[3] = designed as: OFF switch for flavin mononucleotide, no ligand
[4] = ligand present: flavin mononucleotide, designed as: OFF switch for flavin mononucleotide

GUUUUCGCAUGAGGAUAUGCUCGCAAUUCAAGAGCAGAAGGUAUGUCUAUAGACAUGAGGAUCACCCAUGUAUUUAUCAUUGAA
apparent Kd [1]: 218 nM | apparent Kd [2]: 58.7 nM

CAAGUGUCAGGAUAUACAUGAGGAUCACCCAUGUGUCUUUGUGAUCGUAGGGUGCACCGUAGAAGGGACACUCC
apparent Kd [3]: 70.4 nM | apparent Kd [4]: 127 nM

UCGAUGCGAGGAUAUACAAGGGCAACUACUGCCGCUAUAUAACAUGAGGAUCACCCAUGUAGAAGGCGCAUAUA
apparent Kd [3]: 22.1 nM | apparent Kd [4]: 30.2 nM

ACAUGAGGAUCACCCAUGUGAGGAUCUCCCAUGUUAUAUUUCAGAAGGCUCGUGUGUUUGAUGAGAGAGGAUAUGGAAUAUACG
apparent Kd [3]: 73.7 nM | apparent Kd [4]: 49.7 nM

CCCUCACAUGAGGAUCACCCAUGUCAGGAUAUCUCACAUCGGCCUUAGGCCAAUGUCAAGAGAAGGGACGUAUC
apparent Kd [3]: 22.3 nM | apparent Kd [4]: 33.9 nM

AGAAAACAUGAGGAUCACCCAUGUAGAAAUAUGGGAGGAUAUACAAAGACGAAAGUCAAGGUAGAAGGCCUAAAGA
apparent Kd [1]: 86.7 nM | apparent Kd [2]: 27.4 nM

GACUCUAAGUUUGUCAGUUAGAGAGAGGAUAUGGAAAACUUGACAUGAGGAUCACCCAUGUAUAAUCAGAAGGCUCGAGUACGA
apparent Kd [1]: 12.9 nM | apparent Kd [2]: 8.91 nM

AAUUAUUUAUGAGGAUAUUGUGGUGAAACACCACAAGAAGGCAUGAUACACAUGAGGAUCACCCAUGUGAGCCUGAUGCAUAUA
apparent Kd [3]: 17.2 nM | apparent Kd [4]: 28.4 nM

GUAACAUGAGGAUCACCCAUGUAUAGAACACUCAAUAGAUCUGAGGAUAUAGUGGAAUUUACACACUAGAAGGCAGUGGGUACA
apparent Kd [1]: 53.9 nM | apparent Kd [2]: 31.9 nM

GGAGGAGGUGUAGGAUAUAUAGAGGAGGGAGGGAUAGAAGGACAUGAGGAUCACCCAUGUGAGGAGGAGGAGGGAGGGAGGAGG
apparent Kd [3]: 13.4 nM | apparent Kd [4]: 11.9 nM

ACACGACAUGAGGAUCACCCAUGUUUCCGAUUCACAGGAUAUGGGACAUCCGGAGGGUGACCAGAAGGGUGACUCG
apparent Kd [1]: 151 nM | apparent Kd [2]: 28.3 nM

GUUGGGUUUUUUUUUGGACGUUCAACAUGAGGAUCACCCAUGUAGGAUAUCGUUUGUUUUUUUUACGAGAAGGGCGUAUUUUUU
apparent Kd [3]: 9.65 nM | apparent Kd [4]: 8.01 nM

GCCAUCACGUGAGGAUAUGCUCCCGUUUCGGGAGCAGAAGGCAUGUCAUAAGACAUGAGGAUCACCCAUGUAGUUAAGAUGGCA
apparent Kd [1]: 317 nM | apparent Kd [2]: 12 nM

UAAGACUAGCAUUGGUAUCUCCACAUGAGGAUCACCCAUGUUUAGGAUAUGAGCAGCAAAGCUGCUUAGAAGGAGACGCUAGUC
apparent Kd [3]: 7.26 nM | apparent Kd [4]: 7.21 nM

UUAGAAUUUGCAGGAUAUUGUAUUUUAUUACAUCAAGAAGGGCAUUACAUGAGGAUCACCCAUGUUAACAUGGUUAUAAAUUUU
apparent Kd [3]: 94.8 nM | apparent Kd [4]: 29.5 nM

GCCAUCGCAUGAGGAUAUGGCACCGUUUCGGUGCCAGAAGGCAUGUCAUAAGACAUGAGGAUCACCCAUGUGAAUAAGAUGGCA
apparent Kd [1]: 360 nM | apparent Kd [2]: 38.5 nM

UGUUUUUAUGUGAGGAUAUGGGUUUGGUUGCGGGCUUAGAAGGUACAUGAGGAUCACCCAUGUACUUUGUGCAU
apparent Kd [3]: 16.4 nM | apparent Kd [4]: 17 nM

UAUAUUUUUAUAGGAUAUGGAUAUGAUGCAUAUCCAGAAGGGUGAUUAUAAUAUAAUCUAUACAUGAGGAUCACCCAUGUUUAU
apparent Kd [1]: 242 nM | apparent Kd [2]: 72 nM

AGCAAGUCAGGAUAUGCGAAGUCAGGACACACACUGACGAAGCAGAAGGGACAUGAGGAUCACCCAUGUAAGCA
apparent Kd [3]: 29.1 nM | apparent Kd [4]: 42.9 nM

UCCUAACAUGAGGAUCACCCAUGUCAGGAUAUGAUACUAUGUACUUCGGUACAUAGUAUCAGAAGGGACAUCCU
apparent Kd [3]: 15.3 nM | apparent Kd [4]: 16.6 nM

ACAUACAUUCGAGGAUAUCGGUGAGAAAUCUUACGAGAAGGCGAUUCAUGAUUUAUUAUCCUGGACAUGAGGAUCACCCAUGUA
apparent Kd [1]: 97.5 nM | apparent Kd [2]: 61.1 nM

AGAUGGCGAGGAUAUACAUGAGGAUCACCCAUGUGAAGAAGAAUAGUGAGGAAGAAAAGUAGAAGGCGCUGUCA
apparent Kd [3]: 53.6 nM | apparent Kd [4]: 180 nM

GCUUGUAGAGGAUAUACAAGGGCCCAAGCGGCGAGAGCCGCACAUGAGGAUCACCCAUGUAGAAGGCUACUAUA
apparent Kd [3]: 192 nM | apparent Kd [4]: 499 nM

ACUAAGCGAGGAUAUACUAACAAACCUCAAACAUACAUCAAACAUGAGGAUCACCCAUGUAGAAGGCGCAAACU
apparent Kd [3]: 27.3 nM | apparent Kd [4]: 37.6 nM

AAAACAUACCGAGGAUAUUCAUAUAAUAAAUAAACAUGAGGAUCACCCAUGUGGCAAAAGCCUAGGGAGAAGGCGGAAUGCUAA
apparent Kd [1]: 36 nM | apparent Kd [2]: 22.4 nM

CGAUAGGACAGAGGAUAUACACAUGAGGAUCACCCAUGUGAUUUCGGCGCGAAAGCGCCAAACAUGUAGAAGGCUGUCCUAUCG
apparent Kd [3]: 11.3 nM | apparent Kd [4]: 4.89 nM

UAGUGCGUUAGAGGAUAUUCUAAAUAAAAUAAUAAGACAUGAGGAUCACCCAUGUAUGUACAUGGGAAGAAGGCUGAUGUGCUA
apparent Kd [1]: 573 nM | apparent Kd [2]: 42.9 nM

UCCUUGGUACAGAAGGACCGAGCUCCGUAGCAGGUAGGAUAUGUACAUGAGGAUCACCCAUGUCAGCGGUAAUUACCAGUAUUC
apparent Kd [3]: 40.2 nM | apparent Kd [4]: 29.1 nM

AGUCAUACAGGAUAUACAUGAGGAUCACCCAUGUAUAUCCAAAAUGGGUGAUCCUCAUGUAGAAGGGUAUGACA
apparent Kd [3]: 10.3 nM | apparent Kd [4]: 10.5 nM

CUUAUUUGAGGAUAUACGUCACCGUCUUCAUGAGUUCAAAUACAUGAGGAUCACCCAUGUAGAAGGCAAUUACU
apparent Kd [3]: 25.8 nM | apparent Kd [4]: 39.4 nM

UGCGCUGAGGGAGGAUAUGACAUGAGGAUCACCCAUGUGGUAGGUUUCUUGUCAGAAGGCCCGCAUGUACCGAAUUAGGUUCGU
apparent Kd [3]: 112 nM | apparent Kd [4]: 18.3 nM

UACGUACAGAAGAACUCCGGGUCCAGAAGGGACAUGAGGAUCACCCAUGUACCGUUGAUUGCUUGUCAGGAUAUGGACCCGGCC
apparent Kd [3]: 6.67 nM | apparent Kd [4]: 28 nM

GAUCCACAUGAGGAUCACCCAUGUGAGGAUAUGAUACUAUGUACUUCGGUACAUAGUAUCAGAAGGCAUAUGAA
apparent Kd [3]: 42 nM | apparent Kd [4]: 196 nM

GUAAUUAAGAGAGGAUAUUGACAUGAGGAUCACCCAUGUAUUUGGGAGUGUUUACUGAAUUCUUACGAGAAGGCUUUUAAAUAC
apparent Kd [3]: 89.2 nM | apparent Kd [4]: 178 nM

AUCAGCUCGUCAGGAUAUACGUCACUGCGUCAGCAGUGUGGUAAGAUCACAUGAGGAUCACCCAUGUAGAAGGGACGAUCUGAU
apparent Kd [3]: 12.8 nM | apparent Kd [4]: 309 nM

UUGGACGUCGUACGAUAUGUAGGAUAUUCCUACAUGAGGAUCACCCAUGUUGACAUGGAAGAAGGACAGAAGGACGAUGUCCAU
apparent Kd [1]: 151 nM | apparent Kd [2]: 5.61 nM

UGUCGGAGCAGAGGAUAUUACAUGAGGAUCACCCAUGUGGAAAAACCAAGCUGGAAACAGCAAUGUAAGAAGGCUGCUCCGACA
apparent Kd [3]: 487 nM | apparent Kd [4]: 804 nM

AGUCGGAGCAGAGGAUAUACAUGAGGAUCACCCAUGUAAUAAAGUGAAGCUUGGAAACAGGCAAUGUAGAAGGCUGCUCCGACA
apparent Kd [3]: 11.3 nM | apparent Kd [4]: 68.6 nM

UGGUCCUGAGGAUAUGCACCUCAAGUUAUCGUUCACCAUGCACAUGAGGAUCACCCAUGUAGAAGGUAGGAUCG
apparent Kd [3]: 18.8 nM | apparent Kd [4]: 16.6 nM

GACUGAUUGUAGAAGGUACUUAAUAAUAUUUAAUAACUCAUGUGACAUGAGGAUCACCCAUGUAGUAAGGAUAUACAUAUCUCA
apparent Kd [1]: 211 nM | apparent Kd [2]: 79.5 nM

ACAGAAGCACCCGGAACCGGACAAUGAGAAGGCCACGCACAUGAGGAUCACCCAUGUAAAGCUAUGGAGGAUAUCAUGAUGGAU
apparent Kd [1]: 40.3 nM | apparent Kd [2]: 5.64 nM

AAAAGACAUGAGGAUCACCCAUGUAAAAACAUAGGAGGAUAUGUCAUGAAAAAAGACUUGACAGAAGGCCUUUGUC
apparent Kd [1]: 164 nM | apparent Kd [2]: 65.4 nM

GUCAGCUCGUGAGGAUAUACAUGUGCUGGAUACAGCACUAUUGUGUUCACAUGAGGAUCACCCAUGUAGAAGGCACGAGCUGAU
apparent Kd [3]: 17.7 nM | apparent Kd [4]: 87.3 nM

GUAGAGUAAGGAUAUAGAGAAUAGGAUAGAAUGGUUAGAAUCUAGAAGGUACAUGAGGAUCACCCAUGUAAUGU
apparent Kd [3]: 21.9 nM | apparent Kd [4]: 19.8 nM

AAUAAGUGAGGAUAUACGAAAUAAAUAAAUAAAUAAAUAAAGUAGAAGGCACAUGAGGAUCACCCAUGUAAUAA
apparent Kd [3]: 34.6 nM | apparent Kd [4]: 29 nM

UUAAUUAAUUAAUUCGUCAUUACAUGAGGAUCACCCAUGUAUAAGGAUAUGCAGUGGAAUACACUGCAGAAGGUAUACAAGACG
apparent Kd [3]: 18.4 nM | apparent Kd [4]: 26.6 nM

CGCGUAUGAGGAUAUGCAUAAAAGGGUGCACUGAGUCUGAGACAUGAGGAUCACCCAUGUAGAAGGCGUGCGCU
apparent Kd [3]: 12.9 nM | apparent Kd [4]: 16 nM

UGUCGGAGCAGAGGAUAUUACAUGAGGAUCACCCAUGUAUGAACCAAUAGCUGGAAACAGCAACGUAAGAAGGCUGCUCCGACA
apparent Kd [3]: 6.75 nM | apparent Kd [4]: 47.2 nM

CCUCAGUAAGGAUAUCAGCUUAUAGAGUUGGUAAUGAGAGCUGAGAAGGUACAUGAGGAUCACCCAUGUUAGUU
apparent Kd [3]: 21.8 nM | apparent Kd [4]: 57.3 nM

AUGGUACAUGAGGAUCACCCAUGUCAGGAUAUCGGCUUUAACGUGAAAAGAGUGUUAGCGAGAAGGGACUGCUC
apparent Kd [3]: 23.6 nM | apparent Kd [4]: 28.7 nM

GCAGCGCUUGACAUGAGGAUCACCCAUGUUAGAUUGUUAUGUCAGGAUAUAGUCUAGAAACUAGACUAGAAGGGAUAUGCUGCU
apparent Kd [1]: 290 nM | apparent Kd [2]: 34.1 nM

AAGAAACAUGAGGAUCACCCAUGUCAGGAUAUCUCGAAAAGCAUAGAAAUAUGCGAAGAGAGAAGGGACAAGAA
apparent Kd [3]: 65 nM | apparent Kd [4]: 57 nM

AUCAAUCGUGUAGGAUAUGCGUGGCGAAGCUAUGCAGAAGGACAUGAGGAUCACCCAUGUCUUUCUGUCUGUGUACAGACAGGA
apparent Kd [3]: 20.4 nM | apparent Kd [4]: 71.5 nM

UUCAUUAACAUGAGGAUCACCCAUGUUGGCCAGUCUCACACCAGAAGGCACGUUGAGCACAGCAGUGAGGAUAUGGGUGACAUA
apparent Kd [1]: 236 nM | apparent Kd [2]: 223 nM

AAGUAGGGAGGAUAUACAUAGAUACAGAUUCAUGUAGAACUACAUGAGGAUCACCCAUGUAGAAGGCCCUAAUA
apparent Kd [3]: 31.6 nM | apparent Kd [4]: 193 nM
